Assay results taken from ChEMBL document CHEMBL2401669, “Discovery and structure-activity relationships of ent-Kaurene diterpenoids as potent and selective 11β-HSD1 inhibitors: potential impact in diabetes” (Eur J Med Chem, 2013).

What was measured:
[1] = molecular target: 11-beta-hydroxysteroid dehydrogenase 1 (Mus musculus) (UniProt P50172); experiment: Inhibition of mouse 11beta-HSD1 expressed in HEK293 cell microsomes assessed as inhibition of [3H]cortisone conversion to [3H]cortisol at 1 uM by scintillation proximity assay; details: Microsome
Chain of 11-beta-hydroxysteroid dehydrogenase 1 (Mus musculus) (P50172 whole entry, looked up): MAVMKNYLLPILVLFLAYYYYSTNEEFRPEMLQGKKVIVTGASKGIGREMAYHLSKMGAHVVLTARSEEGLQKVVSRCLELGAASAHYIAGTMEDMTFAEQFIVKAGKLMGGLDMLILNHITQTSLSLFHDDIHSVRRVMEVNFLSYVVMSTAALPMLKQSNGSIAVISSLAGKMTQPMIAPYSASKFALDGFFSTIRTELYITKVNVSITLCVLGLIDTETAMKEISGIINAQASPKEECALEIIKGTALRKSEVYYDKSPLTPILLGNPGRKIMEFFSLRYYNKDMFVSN
Outline: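 Primary single-concentration screen in the SPA. Mouse 11β-HSD1 HEK-293 stable-transfectant microsomes are incubated with NADPH and [3H]cortisone, and [3H]cortisol is captured by antibody-coupled protein A SPA beads. Inhibitory ratio is the average of two determinations, with deviation from the average of 10% of the average value.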

[2] = molecular target: 11-beta-hydroxysteroid dehydrogenase 1 (Mus musculus, UniProt P50172); experiment: Inhibition of mouse 11beta-HSD1 expressed in HEK293 cell microsomes assessed as inhibition of [3H]cortisone conversion to [3H]cortisol by scintillation proximity assay; parameters: species or system Microsome
Chain of 11-beta-hydroxysteroid dehydrogenase 1 (Mus musculus, UniProt P50172) (P50172 whole entry): as the sequence (P50172 whole entry, looked up) above
Outline: (§1)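 Enzyme source: microsomal fraction from HEK-293 cells stably transfected with 11β-HSD1 (human or mouse), incubated with NADPH and [3H]cortisone. The [3H]cortisol product is captured by a monoclonal antibody on protein A-coated SPA beads. IC50 is averaged over at least two independent experiments, at least duplicate per concentration.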

[3] = molecular target: 11-beta-hydroxysteroid dehydrogenase 1 (Homo sapiens, UniProt P28845); experiment: Inhibition of human 11beta-HSD1 expressed in HEK293 cell microsomes assessed as inhibition of [3H]cortisone conversion to [3H]cortisol by scintillation proximity assay; parameters: species or system Microsome; outline: as §1
Chain of 11-beta-hydroxysteroid dehydrogenase 1 (Homo sapiens, UniProt P28845) (P28845 whole entry): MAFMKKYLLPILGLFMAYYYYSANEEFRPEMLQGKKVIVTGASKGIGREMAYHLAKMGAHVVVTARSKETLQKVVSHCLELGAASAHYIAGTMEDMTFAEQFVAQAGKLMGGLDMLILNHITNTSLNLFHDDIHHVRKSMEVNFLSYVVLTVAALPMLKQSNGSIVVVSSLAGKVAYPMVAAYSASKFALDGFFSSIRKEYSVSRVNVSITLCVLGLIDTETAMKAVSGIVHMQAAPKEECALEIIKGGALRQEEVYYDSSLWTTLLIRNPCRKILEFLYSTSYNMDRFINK

[4] = molecular target: T1, 11-beta-hydroxysteroid dehydrogenase type 2 (Homo sapiens, UniProt P80365); experiment: Inhibition of human 11beta-HSD2
T1 sequence (P80365 whole entry): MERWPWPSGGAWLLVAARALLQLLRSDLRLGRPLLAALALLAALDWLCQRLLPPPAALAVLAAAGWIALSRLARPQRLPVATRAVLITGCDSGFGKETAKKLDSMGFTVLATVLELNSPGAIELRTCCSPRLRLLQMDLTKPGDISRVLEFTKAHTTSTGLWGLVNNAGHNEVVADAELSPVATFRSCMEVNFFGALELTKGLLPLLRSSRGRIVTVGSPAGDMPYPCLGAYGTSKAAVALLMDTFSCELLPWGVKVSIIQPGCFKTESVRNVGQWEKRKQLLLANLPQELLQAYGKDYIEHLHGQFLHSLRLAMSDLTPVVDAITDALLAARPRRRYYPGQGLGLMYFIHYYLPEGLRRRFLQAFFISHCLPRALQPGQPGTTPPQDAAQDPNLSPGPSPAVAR

[5] = species on record: Homo sapiens; experiment: selectivity ratio of IC50 for human 11beta-HSD2 to IC50 for human 11beta-HSD1
Outline: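 Ratio of 11β-HSD2 IC50 to 11β-HSD1 IC50 for the same species (mouse or human). Both IC50s come from microsome-based scintillation proximity assays, averaged over at least two independent experiments with at least duplicate wells per concentration. Only compounds exceeding 50% inhibition in the primary screen were evaluated.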

C=C1[C@H]2C[C@H](OC(=O)Nc3nccs3)[C@H]3[C@]4(C)CCC[C@@](C)(C(=O)O)[C@H]4CC[C@]3(C2)[C@@H]1O
inhibition [1]: 11.6%

C=C1[C@H]2C[C@H](OC(=O)N3CCOCC3)[C@H]3[C@]4(C)CCC[C@@](C)(C(=O)O)[C@H]4CC[C@]3(C2)[C@@H]1O
inhibition [1]: 35.2%

C=C1[C@H]2C[C@H](O)[C@H]3[C@]4(C)CCC[C@@](C)(NC(=O)N5CCCC5)[C@H]4CC[C@]3(C2)[C@@H]1O
inhibition [1]: 9.21%

C=C1C[C@@]23CC[C@H]4[C@@](C)(CCC[C@@]4(C)NC(=O)Nc4ccc(F)cc4)[C@@H]2CC[C@H]1C3
IC50 [2]: > 1 µM
IC50 [3]: 0.331 µM
IC50 [4]: > 100 µM
inhibition [1]: 25.9%
Ratio IC50 [5]: > 302

C=C1[C@H]2CC[C@H]3[C@]4(C)CCC[C@@](C)(C(=O)O)[C@H]4CC[C@]3(C2)[C@@H]1F
inhibition [1]: 56%

C[C@@]12CCC[C@@](C)(C(=O)O)[C@H]1CC[C@]13CC(=O)[C@@H](CC[C@H]12)C3
inhibition [1]: 19.6%

C=C1[C@H]2C[C@H](O)[C@H]3[C@]4(C)CCC[C@@](C)(NC(=O)Nc5cccc6ccccc56)[C@H]4CC[C@]3(C2)[C@@H]1O
IC50 [2]: > 1 µM
IC50 [3]: 0.266 µM
IC50 [4]: 1.6 µM
inhibition [1]: 52.2%
Ratio IC50 [5]: 6.2

C=C1[C@H]2C[C@H](O)[C@H]3[C@]4(C)CCC[C@@](C)(NC(=O)Nc5ccc(F)cc5)[C@H]4CC[C@]3(C2)[C@@H]1O
IC50 [2]: > 1 µM
IC50 [3]: 0.249 µM
IC50 [4]: > 100 µM
inhibition [1]: 7.92%
Ratio IC50 [5]: > 402

C=C1[C@@H](O)[C@@]23CC[C@H]4[C@@](C)(CCC[C@@]4(C)C(=O)O)[C@@H]2C=C[C@H]1C3
inhibition [1]: 19.6%

C=C1[C@H]2C[C@H](OC(=O)c3ccccc3)[C@H]3[C@]4(C)CCC[C@@](C)(C(=O)O)[C@H]4CC[C@]3(C2)[C@@H]1O
inhibition [1]: 21.3%

C=C1[C@H]2C[C@H](O)[C@H]3[C@]4(C)CCC[C@@](C)(NC(=O)NC(C)(C)C)[C@H]4CC[C@]3(C2)[C@@H]1O
inhibition [1]: 11.3%

C=C1C[C@@]23CC[C@H]4[C@@](C)(CCC[C@@]4(C)NC(=O)NC45CC6CC(CC(C6)C4)C5)[C@@H]2CC[C@H]1C3
IC50 [2]: > 1 µM
IC50 [3]: 0.407 µM
IC50 [4]: > 100 µM
inhibition [1]: 18.2%
Ratio IC50 [5]: > 246

CC1(C)[C@@H](O)CC[C@]2(C)[C@H]3C(=O)C=C4[C@@H]5C[C@@](C)(C(=O)O)CC[C@]5(C)CC[C@@]4(C)[C@]3(C)CC[C@@H]12
inhibition [1]: 96.7%

C=C1[C@H]2C[C@H](O)[C@H]3[C@]4(C)CCC[C@@](C)(NC(=O)Nc5nccs5)[C@H]4CC[C@]3(C2)[C@@H]1O
inhibition [1]: 5.39%

C=C1C[C@@]23CC[C@@H]4[C@](C)(CF)CCC[C@@]4(C)[C@@H]2CC[C@H]1C3
inhibition [1]: 37.7%

C=C1[C@H]2C[C@H](O)[C@H]3[C@]4(C)CCC[C@@](C)(NC(=O)Nc5ccccc5)[C@H]4CC[C@]3(C2)[C@@H]1O
IC50 [2]: > 1 µM
IC50 [3]: 0.0094 µM
IC50 [4]: > 1000 µM
inhibition [1]: 24.4%
Ratio IC50 [5]: > 10600

C=C1[C@H]2C[C@H](OC(=O)c3ccc(N(C)C)cc3)[C@H]3[C@]4(C)CCC[C@@](C)(C(=O)O)[C@H]4CC[C@]3(C2)[C@@H]1O
inhibition [1]: 34%

C=C1[C@H]2C[C@H](O)[C@H]3[C@]4(C)CCC[C@@](C)(NC(=O)NC5CCCCC5)[C@H]4CC[C@]3(C2)[C@@H]1O
IC50 [2]: > 1 µM
IC50 [3]: 0.165 µM
IC50 [4]: > 100 µM
inhibition [1]: 16.3%
Ratio IC50 [5]: > 605

C=C1C[C@@]23CC[C@H]4[C@@](C)(CCC[C@@]4(C)NC(=O)Nc4nccs4)[C@@H]2CC[C@H]1C3
inhibition [1]: 18.2%

C=C1[C@H]2C[C@H](O)[C@H]3[C@]4(C)CCC[C@@](C)(NC(=O)N5CCNCC5)[C@H]4CC[C@]3(C2)[C@@H]1O
inhibition [1]: 12.7%

C=C1[C@H]2C[C@H](O)[C@H]3[C@]4(C)CCC[C@@](C)(C(=O)O)[C@H]4CC[C@]3(C2)[C@@H]1O
inhibition [1]: 16.5%

C=C1[C@H]2C[C@H](O)[C@H]3[C@]4(C)CCC[C@@](C)(NC(=O)Nc5ccc(C(F)(F)F)cc5)[C@H]4CC[C@]3(C2)[C@@H]1O
inhibition [1]: 3.69%

C=C1C(=O)[C@@]23CC[C@H]4[C@@](C)(CCC[C@@]4(C)C(=O)O)[C@@H]2[C@@H](O)C[C@H]1C3
inhibition [1]: 25.3%

C=C1[C@H]2C[C@H](O)[C@H]3[C@]4(C)CCC[C@@](C)(NC(=O)N5CCOCC5)[C@H]4CC[C@]3(C2)[C@@H]1O
inhibition [1]: 21.4%

C=C1[C@H]2C[C@H](OC(C)=O)[C@H]3[C@]4(C)CCC[C@@](C)(C(=O)O)[C@H]4CC[C@]3(C2)[C@@H]1O
IC50 [2]: > 1 µM
IC50 [3]: 0.116 µM
IC50 [4]: 229 µM
inhibition [1]: 12.4%
Ratio IC50 [5]: 1970

C=C1[C@H]2C[C@H](O)[C@H]3[C@]4(C)CCC[C@@](C)(C(=O)OC)[C@H]4CC[C@]3(C2)[C@@H]1O
inhibition [1]: 25.1%

C=C1[C@H]2C[C@H](O)[C@H]3[C@]4(C)CCC[C@@](C)(NC(=O)N(C)OC)[C@H]4CC[C@]3(C2)[C@@H]1O
inhibition [1]: 16.1%

C[C@H]1[C@H]2C[C@H](O)[C@H]3[C@]4(C)CCC[C@@](C)(C(=O)O)[C@H]4CC[C@]3(C2)[C@@H]1O
inhibition [1]: 11.6%

C=C1[C@H]2C[C@H](O)[C@H]3[C@]4(C)CCC[C@@](C)(NC(=O)NC)[C@H]4CC[C@]3(C2)[C@@H]1O
inhibition [1]: 19.4%

C[C@@]12CCC[C@@](C)(C(=O)O)[C@H]1CC[C@@]13C[C@H](C[C@H](O)[C@@H]21)[C@]1(CO1)[C@H]3O
inhibition [1]: 16.8%

C=C1[C@H]2C[C@H](OC(=O)c3ccc(Br)cc3)[C@H]3[C@]4(C)CCC[C@@](C)(C(=O)O)[C@H]4CC[C@]3(C2)[C@@H]1O
inhibition [1]: 32.7%

C=C1[C@H]2C[C@H](O)[C@H]3[C@]4(C)CCC[C@@](C)(CO)[C@H]4CC[C@]3(C2)[C@@H]1O
inhibition [1]: 27.3%

C=C1C[C@@]23CC[C@H]4[C@@](C)(CCC[C@@]4(C)N=C=O)[C@@H]2CC[C@H]1C3
inhibition [1]: 55.5%

C=C1[C@H]2C[C@H](O)[C@H]3[C@]4(C)CCC[C@@](C)(NC(=O)NC56CC7CC(CC(C7)C5)C6)[C@H]4CC[C@]3(C2)[C@@H]1O
IC50 [2]: > 1 µM
IC50 [3]: 0.404 µM
IC50 [4]: 0.7 µM
inhibition [1]: 20.8%
Ratio IC50 [5]: 1.7

C=C1[C@H]2C[C@H](OC(=S)SC)[C@H]3[C@]4(C)CCC[C@@](C)(C(=O)O)[C@H]4CC[C@]3(C2)[C@@H]1O
IC50 [2]: > 1 µM
IC50 [3]: 0.771 µM
IC50 [4]: > 100 µM
inhibition [1]: 11.1%
Ratio IC50 [5]: > 130

C=C1[C@H]2C[C@H](O)[C@H]3[C@]4(C)CCC[C@@](C)(N=C=O)[C@H]4CC[C@]3(C2)[C@@H]1O
inhibition [1]: 16.8%
